# TAAR1 antagonist: human TAAR1 antagonism; inhibition, % at 3 µM; 360,000 compounds, 1.5% hits; Q96RJ0; CHO RD-HGA16 TAAR1, Fluo-8 calcium fluorescence, antagonist;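 active = inhibition above a per-plate cutoff, the mean inhibition of test compounds on that plate plus 3 SD, cut at about 49% in these data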
# Target sequence (Q96RJ0 whole entry, looked up): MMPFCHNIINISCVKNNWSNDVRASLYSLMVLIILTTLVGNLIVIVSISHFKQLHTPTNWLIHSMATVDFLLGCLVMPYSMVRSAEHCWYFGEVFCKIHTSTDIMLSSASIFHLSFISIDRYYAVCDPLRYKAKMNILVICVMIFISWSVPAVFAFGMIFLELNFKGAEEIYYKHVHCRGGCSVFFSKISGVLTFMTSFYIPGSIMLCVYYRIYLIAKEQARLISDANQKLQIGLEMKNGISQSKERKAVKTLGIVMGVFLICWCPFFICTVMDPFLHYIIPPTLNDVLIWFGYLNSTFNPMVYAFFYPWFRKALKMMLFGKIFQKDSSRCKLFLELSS
#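 Material: RD-HGA16 CHO cells with stable hTAAR1 and Gα16; Dosing: single nominal final test compound concentration of 3 µM; Schedule: seeding 17-24 h prior, 75-min 37 °C, 30-min RT dye loading; Detection: kinetic Fluo-8 calcium fluorescence measurement; Measure: % inhibition from peak post-agonist over basal fluorescence ratio; Benchmarks: vehicle and agonist controls.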
# OX1R antag-1: OX1R (human) antagonism. O43613. inhibition, % at 6.6 µM. OX1R-expressing cells, FRET antagonist read-out. 330,000 compounds, 1.8% hits; in the data active = inhibition mostly above about 38%, no sharp cut-off; inactive = mostly below about 40%
# GPR7 antagonist: blocks human GPR7 receptor signaling; P48145; GPR7-expressing cells, fluorescence antagonist assay; inhibition, % at 4.4 µM; 290,000 compounds, 1.1% hits; in the data active = inhibition above about 16%, passing the limit was not always enough;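 also: cells stimulated with the agonist NPW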
# Target sequence (P48145 whole entry, looked up): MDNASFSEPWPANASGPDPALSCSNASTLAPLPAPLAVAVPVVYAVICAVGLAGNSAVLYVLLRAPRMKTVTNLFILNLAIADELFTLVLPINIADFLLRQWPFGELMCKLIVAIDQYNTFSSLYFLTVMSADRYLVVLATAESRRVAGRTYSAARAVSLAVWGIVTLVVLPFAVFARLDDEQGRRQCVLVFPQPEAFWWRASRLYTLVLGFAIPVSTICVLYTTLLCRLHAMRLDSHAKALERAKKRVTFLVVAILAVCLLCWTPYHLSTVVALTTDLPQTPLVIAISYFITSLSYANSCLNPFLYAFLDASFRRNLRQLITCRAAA
# OX1R antag-2: human HCRTR1 antagonism. O43613. CHO/OX1R cells, Fluo-8 calcium fluorescence, orexin A. inhibition, % at 5 µM. 330,000 compounds, 0.43% hits. AID 434989;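 active = inhibition above its plate's threshold, mean inhibition of all tested compounds on the plate plus 3 SD, cut at about 37% in these data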
# TAAR1 agonist: human TAAR1 agonism; activation, % at 3 µM; Q96RJ0; CHO RD-HGA16 TAAR1, Fluo-8 calcium fluorescence; vehicle wells 0%, saturating PEA agonist 100%; 360,000 compounds, 0.99% hits;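 active = activation above the mean activation of all test compounds in the run plus 3 SD, cut at about 38% in these data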
#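 Test system: RD-HGA16 (CHO) cells co-expressing Gα16 and hTAAR1 | Doses: Single dose, 3 µM | Schedule: 17-24 h seeding, 75 min 37 °C dye, 30 min RT | Evaluation: % activation from peak over basal fluorescence ratio, DMSO-to-PEA scaled | Technique: Kinetic Fluo-8 calcium fluorescence | Benchmarks: Low control DMSO, high control PEA (EC100)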
# CHO parental Ca: signal in parental CHO cells, OX1R antagonist counter-screen; 330,000 compounds, 0.63% hits; inhibition, % at 5.6 µM; parental CHO-K1, ATP-induced calcium, Fluo-8 fluorescence;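 active = inhibition above that plate's mean sample inhibition plus 3 SD, cut at about 26% in these data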
#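 Assay system – parental CHO cells · Reagent – ATP stimulus · Detection – intracellular calcium via Fluo-8 no-wash fluorescent dye · Evaluation – percent inhibition of ATP-evoked calcium rise, normalized to controls · Controls – ATP wells versus no-ATP DMSO wells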
# nonsel antag count: counter-screen for TAAR1 antagonists: nonselective antagonists. shares compounds with TAAR1 antagonist. 2,400 compounds, 77% hits. counterscreen cell line, calcium fluorescence, antagonist mode. inhibition, % at 3 µM; in the data active = inhibition above about 22%;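 also: CHO-Ga16 host cells stimulated with ATP at an EC80 level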
# TAAR1 antag conf: human TAAR1 antagonism, confirmed; shares compounds with TAAR1 antagonist; inhibition, % at 3 µM; 2,400 compounds, 40% hits; TAAR1-expressing cells, fluorescence antagonist read-out; in the data active = inhibition above about 49%;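 also: CHO-Ga16 host cells challenged with agonist PEA near its EC80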
# Ga16 ag counter: nonselective Ga16 agonist in TAAR1 antagonist counter-screen; shares compounds with TAAR1 antagonist; Ga16-expressing cells, calcium fluorescence, agonist counterscreen; activation, % at 3 µM; 2,400 compounds, 18% hits; AID 651953; in the data active = activation above about 12%
# TAAR1 ag counter: counter-screen for human TAAR1 antagonists: TAAR1 agonists; hTAAR1 cell line, fluorescence activation, agonist mode; AID 651955; shares compounds with TAAR1 antagonist; 2,400 compounds, 2% hits; activation, % at 3 µM; in the data active = activation above about 37%;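 also: CHO cells stably expressing TAAR1 with calcium dye readout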
# A number is an active result; n = inactive; x = no result given; ! = not confirmed by another sample. Compounds with a hit are over-represented: about 4.5% of the library has one in this group of screens.
SMILES,TAAR1 antagonist,OX1R antag-1,GPR7 antagonist,OX1R antag-2,TAAR1 agonist,CHO parental Ca,nonsel antag count,TAAR1 antag conf,Ga16 ag counter,TAAR1 ag counter
Cc1csc(SCCn2c(N3CCN(c4ccccc4)CC3)nc3c2c(=O)[nH]c(=O)n3C)n1,54,n,n,n,n,n,n,n,n,n
Cc1ccccc1N(C(=O)c1snc(C(N)=O)c1N)C(C(=O)NC1CCCCC1)c1ccc(O)cc1 (stereo not drawn),73,n,n,n,n,n,n,56,n,n
O=C1CCCc2c1cc(C(=O)Nc1ccc(Br)cn1)c(=O)n2-c1ccccc1,105.9,n,n,n,n,n,n,n,n,n
CC(=O)Nc1ccc(-c2ccnc3c2CC(C(=O)NCc2ccco2)O3)cc1 (stereo not drawn),n,x,x,x,n,x,x,x,x,x
O=C(NC1CCCC1)C(c1ccccc1)n1c(Cc2cc(F)cc(F)c2)nc2ccccc21 (stereo not drawn),n,x,x,x,n,x,x,x,x,x
COc1ccc(C(=O)N/C(=C\c2ccco2)C(=O)OCc2ccco2)cc1,n,n,n,n,n,n,x,x,x,x
Cc1ccc(OCC(=O)NNC(=O)C2CCN(c3ncnc4sc(C)c(C)c34)CC2)cc1,50,n,x,n,n,n,26,n,n,n
COC(=O)[C@@]1(Cc2ccc(F)cc2)[C@H]2c3cc(C(=O)N4CCCC4)n(CCF)c3C[C@H]2CN1C(=O)c1ccccc1,n,x,x,x,n,x,x,x,x,x
COc1ccc(Cl)cc1NC(=O)CN(C)C(=O)c1cc(-c2ccncc2)nc2ccccc12,74,n,x,n,n,n,42,53,15,n
Cc1nn2c(C)c(C(=O)Nc3ccccc3)cnc2c1-c1ccccc1,58,n,n,n,n,n,25,n,n,n
COc1ccc(Br)cc1CN(C)C(=O)c1ccccc1OCc1c(C)noc1C,57,n,x,n,n,n,23,n,n,n
C#CCOCCOCCOCCNc1nc(N2CCOCC2)nc(N2CCN(C(=O)CCCCCCCCCCNC(=O)[C@@H]([C@H](C)CC)n3cc(CCCCCN)nn3)CC2)n1,n,n,x,n,n,n,x,x,x,x
O=C(O)Cc1ccc(NC(=O)COc2ccc3ccccc3c2)cc1,n,n,n,n,n,n,x,x,x,x
FC(F)(F)c1ccccc1CN1CCCc2nc(-c3ccc(Br)cc3)ccc21,n,x,x,x,n,x,x,x,x,x
CCN(CC(=O)Nc1c(F)cccc1F)C(=O)C1CCN(c2ncnc3sc(C)c(C)c23)CC1,58,n,x,n,n,n,23,n,n,n
COc1ccccc1C(=O)Nc1ccc(Cc2ccncc2)cc1,n,n,n,n,n,n,x,x,x,x
COc1cc(/C=C2/SC(=S)N(CCC(=O)N3CCN(C)CC3)C2=O)cc(OC)c1OC,n,x,x,x,n,x,x,x,x,x
O=C(CNSc1ccc([N+](=O)[O-])cc1[N+](=O)[O-])OCc1ccccc1,n,x,x,x,n,x,x,x,x,x
Cc1c(C(=O)N2CCN(c3ccccc3)CC2)oc2c1C(=O)CC(C)(C)C2,67,n,n,n,n,n,30,53,n,n
O=C(NCCN1CCC(n2c(=O)[nH]c3cc(Cl)ccc32)CC1)c1ccc(F)cc1,n,x,x,x,n,x,x,x,x,x
CCC1CN(C(=O)N2CCC(C(=O)NCCc3ccccc3OC)CC2)c2ccccc2O1 (stereo not drawn),75,n,n,n,n,n,29,54,n,n
O=C(Cc1cccc(NC(=O)C2CCCN(C(=O)C3CCCCC3)C2)c1)Nc1cccc(C(=O)N2CCCCC2)c1 (stereo not drawn),n,x,x,x,n,x,x,x,x,x
CSc1cccc(NC(=O)CCn2c(=O)c3cccn3c3cccnc32)c1,57,n,n,n,n,n,25,n,n,n
FC(F)(F)c1ccccc1Cc1c(-c2cccc(Cl)c2)nc2c3ccccc3ccn12,n,x,x,x,n,x,x,x,x,x
COc1cccc(OC)c1C(=O)Oc1ccc2c(c1)O/C(=C\c1ccncc1)C2=O,53,n,n,n,n,n,41,56,n,n
SMILES,TAAR1 antagonist,OX1R antag-1,GPR7 antagonist,OX1R antag-2,TAAR1 agonist,CHO parental Ca,nonsel antag count,TAAR1 antag conf,Ga16 ag counter,TAAR1 ag counter
O=C(COC(=O)c1ccc(O)cc1)Nc1cc(S(=O)(=O)N2CCCCCC2)ccc1Cl,62,x,x,x,n,x,38,52,n,n
CN(C)c1ccc(C(C(=O)NC2CCCCC2)N(Cc2ccco2)C(=O)c2snc(C(N)=O)c2N)cc1 (stereo not drawn),58,n,n,n,n,n,31,53,n,n
O=C(OCC(=O)N1N=C(c2ccc(Cl)cc2)CC1c1ccco1)c1cccnc1 (stereo not drawn),n,n,x,n,n,n,x,x,x,x
Cc1cc(N(C)C)cc(C)c1N=Nc1cc[n+]([O-])cc1,n,x,x,x,n,x,x,x,x,x
CC(NC(=O)C=Cc1ccco1)C(=O)NC(Cc1ccccc1)C(N)=O (stereo not drawn),n,x,x,x,n,x,x,x,x,x
O=C(CN1C(=O)S/C(=C/c2ccncc2)C1=O)N1CCOCC1,n,n,n,n,n,n,x,x,x,x
COc1cc(/C=N/NC(=O)c2nnn(-c3nonc3N)c2C(C)C)ccc1O,n,n,n,n,n,n,x,x,x,x
Cc1ccccc1N(C(=O)c1snc(C(N)=O)c1N)C(C)C(=O)NC1CCCCC1 (stereo not drawn),n,n,n,n,n,n,x,x,x,x
C[C@@H]1CNC(=O)c2c(C(=O)N[C@@H](Cc3c[nH]c4ccccc34)C(=O)OC(C)(C)C)ncn21,58,x,x,x,n,x,30,n,n,n
CCCCNc1c(-c2ccc(-c3cccc(Cl)c3)cc2)nc2ccccn12,65!,n,x,n,n,n,31,n,19,n
Nc1sc(Cc2ccccc2)cc1C(=O)NC1CCCCC1,n,x,x,x,n,x,x,x,x,x
CCOC(=O)C1CSCCS(=O)(=O)N1Cc1cccc(Cl)c1 (stereo not drawn),n,x,x,x,n,x,x,x,x,x
O=C(COc1ccc(Cl)cc1)Nc1ccc(N2CCN(C(=O)c3ccco3)CC2)cc1,80,n,n,n,n,n,42,n,12,n
CCOc1ccc2[nH]c(C(=O)N/N=C/c3ccc(OC)cc3)cc2c1,70,x,n,x,n,x,22,55,n,n
CC1CCN(C(=O)c2ncn3c2C(=O)NC[C@@H]3C)CC1,n,x,x,x,n,x,x,x,x,x
O=C(Nc1ccc(-c2cn3ccsc3n2)cc1)C1COc2ccccc2O1 (stereo not drawn),60,n,n,n,n,n,38,56,15,n

# Screens (PubChem BioAssay)
